# High-throughput results deposited in PubChem by several laboratories.
# T cruzi repl = blocks replication of Trypanosoma cruzi. T. cruzi beta-gal in NIH3T3, luminescence, 90 h. 300,000 compounds, 1.4% hits. inhibition, % (concentration not given with the values);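 active = mean inhibition across valid replicates above about 55%, limit read from the data; inconclusive = mean below that limit but half or more replicates reach it; inactive = mean below it, under half of replicates reach it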;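 note: signal also drops with host cell toxicity which is not excluded here; 0% = plate median of DMSO wells and 100% = zero luminescence signal; higher percent means less beta-gal luminescence so fewer parasites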
#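 System: Mouse NIH/3T3 fibroblasts infected with β-gal-expressing T. cruzi Tulahuen C4 | Quantity: NIH/3T3 cells, 5,000 per well | Reagent: 5000 reporter trypomastigotes per well | Dosing: Compound pinned at 50 nL/well, DMSO | Schedule: 3 h host attachment, then at least 90 h co-culture | Detection: GalScreen luminescence, 60 min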
# Redox H2O2 prof = compounds producing H2O2 with reducing agent – biochemical, NIH compound library profiling, artefact control for MLSCN library redox annotation, primary screen; 200,000 compounds, 0.03% hits; AID 878; activation, % at 10 µM; DTT-dependent redox cycling H2O2, phenol red/HRP absorbance; 100% = 100 µM peroxide control, 0% = buffer;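 active = activation of at least 50% relative to the plate's high and low controls in the primary single-dose screen; inactive = activation below 50%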;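 note: compound incubated with DTT at 0.8 mM final as the reducing agent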
# L major viab = inhibitors of Leishmania major promastigote growth. AID 1063. Leishmania major promastigotes, resazurin fluorescence viability. inhibition, % at 10 µM. 200,000 compounds, 9% hits; in the data active = inhibition above about 50%;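 note: promastigotes grown with compound for 44 hours at 28 °C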
# Hep lipid drop = modulators of hepatic lipid droplet formation. AML12 mouse hepatocytes, oleate lipid droplets, BODIPY imaging. inhibition, % at 6.5 µM. 240,000 compounds, 0.4% hits. AID 1656;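 active = lipid droplet intensity inhibited by at least 50%, with more than 500 cells counted; inconclusive = wells with under 300 cells, treated as cytotoxic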
#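 material = mouse AML12 hepatocyte cell line, fixed after treatment | also added = 100 µM oleic acid challenge | doses = compound at 6.5 µM only | schedule = overnight exposure | technique = Image-based BODIPY and DAPI two-channel analysis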
# MPTP block = permeability transition pore inhibition | isolated mouse mitochondria, Ca2+ swelling absorbance, 30 min | inhibition, % at 10 µM | 360,000 compounds, 1.4% hits | AID 602449;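 active = inhibition of 50% or more, scaled per plate between neutral and stimulator controls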;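 note: 0% = DMSO wells given calcium and 100% = 1 mM EGTA wells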
# Rh123 counter = membrane potential counter-screen of mitochondrial pore inhibitors. shares compounds with MPTP block. isolated mitochondria, Rhodamine 123 fluorescence. inhibition, % at 10 µM. 5,000 compounds, 78% hits. AID 624504; in the data active = inhibition above about 22%;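 note: 0% = DMSO vehicle and 100% = positive control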
# MPTP swell DR = MPTP inhibition, dose response swelling confirmation; shares compounds with MPTP block; isolated mitochondria swelling, absorbance; IC50, µM; 780 compounds, 58% hits; in the data active = IC50 below about 20 µM
# MPTP counter DR = counter-screen for mitochondrial permeability transition pore inhibitors, dose response; shares compounds with MPTP block; isolated mitochondria counterscreen, fluorescence read-out; IC50, µM; 780 compounds, 49% hits; AID 651564; in the data active = IC50 below about 80 µM
# * marks the source's active call; other numbers are inactive results; i = inactive; u = inconclusive; x = no result shown. The entries come from a sample that favours hits as a whole.
SMILES,T cruzi repl,Redox H2O2 prof,L major viab,Hep lipid drop,MPTP block,Rh123 counter,others
O=C(NCCCc1ccccc1)c1cccc(NC(=O)C2CCCCC2)c1,x,x,x,x,1,x,
CN(CC(=O)Nc1ccc(Cl)c(Cl)c1)C(=O)C12CC3CC(CC(C3)C1)C2,22,0,92*,-3,64*,83*,
CC1=C(C(=O)OCc2ccc(C)cc2)C(c2ccc(O)c([N+](=O)[O-])c2)NC(=O)N1 (stereo not drawn),30,0,-1,x,0,x,
CC(C)(C)c1cnnn1-c1ccc(/C=N/Nc2ccc([N+](=O)[O-])cc2)cc1,39,0,8,-8,74*,68*,
Cc1nc(Nc2ccc(S(=O)(=O)N3CCCCC3C)cc2)c2nnn(Cc3ccccc3)c2n1 (stereo not drawn),64*,0,90*,-17,68*,14,MPTP swell DR=i;MPTP counter DR=>80
Cc1noc(-c2ccccc2)c1NC(=O)Nc1ccc(Cl)cc1,12,x,x,-20,84*,97*,
COc1cccc(CN2CCN(Cc3nc4c(s3)CCCC4)CC2CCO)c1 (stereo not drawn),35,0,17,-30,4,x,
COc1ccc(/C=C2\SC(N3CCCCC3)=NC2=O)cc1,11,x,x,12,0,x,
O=C(NCc1cc([N+](=O)[O-])ccc1O)c1cccnc1Sc1ccccc1Cl,-17,x,x,2,0,x,
Cc1ccc2c(c1)CC(C)N2S(=O)(=O)c1nnc(NC(=O)CC(C)C)s1 (stereo not drawn),-12,x,x,-16,0,x,
CN(CC(=O)NCCc1ccc(F)cc1)Cc1cccc(Cl)c1,2,-3,-12,-4,-2,x,
CCc1ccc(Nc2ncc3c(n2)CC(C)(C)CC3=O)cc1,6,x,x,-8,2,x,
COc1ccc(CCNCC(O)COc2ccc(OC)cc2C(C)(C)C)cc1 (stereo not drawn),20,x,x,-51,80*,-18,MPTP swell DR=6.2*;MPTP counter DR=41*
CC(=O)c1c(C)[nH]c(C(=O)Nc2nc(-c3ccc(Cl)cc3)cs2)c1C,29,0,11,-2,94*,58*,
O=C(O)Cc1cn(-c2ccccc2)nc1-c1ccccc1,-8,-2,-9,9,3,x,
Cc1noc(C)c1S(=O)(=O)N1CCC(C(=O)c2ccccc2)CC1,8,x,x,3,2,x,
COc1ccc(Nc2nc(N3CCCC3)c3ccccc3n2)cc1,13,0,100*,-11,103*,101*,
C[C@H](CCC(=O)NCC(=O)O)[C@H]1CC[C@H]2C3[C@H](O)C[C@@H]4C[C@H](O)CC[C@]4(C)[C@H]3C[C@H](O)[C@]12C (stereo partly drawn),9,x,x,x,0,x,
O=C(COC(=O)c1cc(S(=O)(=O)N2CCCC2)ccc1O)Nc1ccc(SC(F)F)cc1,x,x,x,x,92*,96*,
CCCCn1c(N)c(N(CCOC)C(=O)CC(NC(=O)c2ccccc2Cl)c2ccccc2)c(=O)[nH]c1=O (stereo not drawn),x,x,x,x,1,x,
Cc1nc2c(-c3ccccc3)c(C)[nH]n2c(=O)c1Cc1ccccc1,46,0,36,-1,-1,x,
COc1cc([N+](=O)[O-])cc(/C=N/NC(=O)c2ccc(NC(=O)c3ccc(C)cc3)cc2)c1O,8,-1,29,22,112*,1,
CCN(c1ccccc1)S(=O)(=O)c1cc(C(=O)Nc2ccc(F)c(F)c2)ccc1F,7,1,27,-7,91*,81*,
Nc1ncnc(Oc2ccccc2F)c1[N+](=O)[O-],-12,1,-1,11,-4,x,
O=C(N/N=C/c1cccn1-c1cccc(C(=O)O)c1)Nc1ccccc1,-19,0,39,-6,0,x,
SMILES,T cruzi repl,Redox H2O2 prof,L major viab,Hep lipid drop,MPTP block,Rh123 counter,others
CCOc1ccc(Cc2n[nH]c(=S)n2Cc2ccccc2)cc1,15,2,10,2,4,x,
COc1cccc(-c2sc3ccc(OC)cc3c2-c2cnc(N3CCOCC3)nc2)c1,x,x,x,x,1,x,
CC(=O)Nc1cc(-c2ccccc2CN(C)C)cn2c(-c3ccc(F)c(Cl)c3)cnc12,x,x,x,x,-1,x,
O=C(c1nc2ncccn2n1)N1CCN(c2ccc(F)cc2)CC1,0,-2,-9,-6,0,x,
Cc1cc(C)c(C)c(S(=O)(=O)N2CCN(C(=O)c3ccccc3OCc3c(C)noc3C)CC2)c1C,x,x,x,x,-1,x,
CC(C)(C)NS(=O)(=O)c1cc(C(=O)Nc2sccc2C#N)ccc1Cl,-14,0,54*,44,75*,57*,
O=S(=O)(c1ccccc1)c1nc(Nc2cccc(O)c2)sc1Cl,12,0,3,-24,54*,39*,
CCN(CC(=O)NCc1cccs1)C(=O)c1cccc(S(=O)(=O)N2CC(C)OC(C)C2)c1 (stereo not drawn),x,x,x,x,-1,x,
CCCCOc1ccc(-c2nc(-c3cccnc3)no2)cc1,-38,-3,-7,18,64*,1,MPTP swell DR=14*;MPTP counter DR=14*
S=C(NCCc1ccccc1)Nc1ccc(Cl)cc1Cl,10,-5,8,x,82*,102*,
CNC(=O)COc1coc(CN2CCN(c3cccc(Cl)c3)CC2)cc1=O,-49,x,x,13,-2,x,
CCOC(=O)c1sc(NC(=O)c2cccc(S(=O)(=O)N3CCc4ccccc43)c2)c(C#N)c1C,3,x,x,-19,91*,86*,
Cc1ccc(S(=O)(=O)N2CCCC(C(=O)Nc3ccc(C(=O)O)cc3)C2)cc1Cl (stereo not drawn),-11,-1,0,15,0,x,
COc1cccc(NC(=O)c2cnc(SC)nc2)c1,-13,x,x,4,0,x,
Cc1cc(Cl)ccc1NC(=S)NCc1ccc(Cl)cc1,-23,2,12,4,84*,99*,
O=C(Nc1cccc(Cl)c1)NC1CC2CCC1C2 (stereo not drawn),1,x,x,-19,55*,84*,
O=C(CCc1ccccc1)N/N=C/c1cc(Br)ccc1O,-9,0,98*,4,91*,80*,
O=Cc1ccc(OCC(=O)NCC2CCCO2)cc1 (stereo not drawn),-5,x,x,0,64*,0,MPTP swell DR=>100;MPTP counter DR=>80
CC1CCCN(c2nc3ccccc3nc2C(C#N)S(=O)(=O)c2ccccc2)C1 (stereo not drawn),-2,0,-5,x,82*,83*,
Cn1c(-c2ccc(Br)o2)nc2cc(Br)ccc21,x,3,-2,x,64*,-8,MPTP swell DR=i;MPTP counter DR=>80
CCc1ccc(C2C(C#N)=C(N)SC(N)=C2C#N)cc1,-4,1,-3,x,74*,82*,
O=S(=O)(c1ccc(N2CCCC2)cc1)C(F)(F)F,-18,0,-6,-14,91*,68*,
Cc1ccccc1OCCSCc1nc2ccccc2[nH]1,40,0,12,-5,79*,67*,
O=C(CCc1nc2ccccc2c(=O)[nH]1)N1CCN(C/C=C/c2ccccc2)CC1,82*,-1,5,0,68*,49*,
O=C(Nc1ccc([N+](=O)[O-])cc1)Nc1cnccn1,6,x,x,-2,69*,89*,
COc1ccc(NC(=O)COC(=O)CNS(=O)(=O)c2ccccc2)cc1OC,-16,0,-1,-15,120*,-3,
